Test results taken from ChEMBL document CHEMBL3286094, “Synthesis and biological evaluation of novel bisbenzimidazoles as Escherichia coli topoisomerase IA inhibitors and potential antibacterial agents” (J Med Chem, 2014).
In brackets after ≈: the same amount, converted by molar mass. Activity calls are given as the source filed them. The rule behind the calls is not given here.

Tests used:
Escherichia coli [1] = assay: Bactericidal activity against ampicillin/chloramphenicol/ciprofloxacin/gentamicin/tetracycline-resistant Escherichia coli 401 by agar plating method; assay type: functional
Escherichia coli [2] = assay: Antibacterial activity against ampicillin/trimethoprim/piperacillin-resistant Escherichia coli MKNJ isolated from water source assessed as growth inhibition after 18 to 24 hrs by broth microdilution method
Escherichia coli [3] = assay: Antibacterial activity against cefazolinl/ampicillin/piperacillin/cefuroxime/cefepime/cefotaxime/tetracycline/ciprofloxacin-resistant Escherichia coli NG3 isolated from water source assessed as growth inhibition after 18 to 24 hrs by broth microdilution method
Escherichia coli [4] = assay: Bactericidal activity against ampicillin/tetracycline-resistant Escherichia coli IP18 isolated from water source by agar plating method
Escherichia coli [5] = assay: Antibacterial activity against ampicillin/tetracycline-resistant Escherichia coli IP18 isolated from water source assessed as growth inhibition after 18 to 24 hrs by broth microdilution method
[6] = Inhibition of Escherichia coli DNA topoisomerase-1A using supercoiled pHOT1 plasmid DNA as substrate assessed as inhibition of DNA relaxation after 30 mins by agarose gel electrophoresis
Method in brief: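 Supercoiled plasmid DNA incubated with E. coli Topo IA in the presence of compound at […]. Relaxation products were resolved by electrophoresis on 1% agarose gel.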

Escherichia coli [7] = assay: Antibacterial activity against ampicillin/tetracycline/piperacillin-resistant Escherichia coli WB31 isolated from water source assessed as growth inhibition after 18 to 24 hrs by broth microdilution method
Escherichia coli [8] = assay: Bactericidal activity against chloramphenicol/ampicillin/kanamycin/trimethoprim/ciprofloxacin/nalidixic acid-resistant Escherichia coli 132 by agar plating method; assay type: functional
Escherichia coli [9] = assay: Bactericidal activity against ampicillin/tetracycline/piperacillin-resistant Escherichia coli WB31 isolated from water source by agar plating method
Homo sapiens = species: Homo sapiens; assay: Inhibition of human DNA topoisomerase-1B using supercoiled pHOT1 plasmid DNA as substrate assessed as inhibition of DNA relaxation at 100 uM after 30 mins by agarose gel electrophoresis
Escherichia coli [10] = assay: Bactericidal activity against chloroamphenicol/ampicillin/kanamycin/trimethoprim/ciprofloxacin/nalidixic acid-resistant Escherichia coli 85 by agar plating method; assay type: functional
Escherichia coli [11] = assay: Antibacterial activity against ampicillin/ciprofloxacin/gentamicin/tetracycline-resistant Escherichia coli 555 assessed as growth inhibition after 18 to 24 hrs by broth microdilution method; assay type: functional
Escherichia coli [12] = assay: Bactericidal activity against ampicillin/chloramphenicol/tetracycline/trimethoprim/ciprofloxacin-resistant Escherichia coli KK45 isolated from water source by agar plating method
Escherichia coli [13] = assay: Antibacterial activity against Escherichia coli ATCC 25922 assessed as growth inhibition after 18 to 24 hrs by broth microdilution method; assay type: functional
Escherichia coli [14] = assay: Inhibition of Escherichia coli DNA gyrase using relaxed pHOT1 plasmid DNA as substrate assessed as inhibition of DNA supercoiling up to 100 uM after 30 mins by agarose gel electrophoresis
Escherichia coli [15] = assay: Antibacterial activity against ampicillin/chloramphenicol/tetracycline/trimethoprim/ciprofloxacin-resistant Escherichia coli KK45 isolated from water source assessed as growth inhibition after 18 to 24 hrs by broth microdilution method
Escherichia coli [16] = assay: Antibacterial activity against cefazolinl/ampicillin/piperacillin/cefuroxime/cefepime/cefotaxime/tetracycline/trimethoprim-resistant Escherichia coli KK16 isolated from water source assessed as growth inhibition after 18 to 24 hrs by broth microdilution method
Escherichia coli [17] = assay: Antibacterial activity against chloramphenicol/ampicillin/kanamycin/trimethoprim/ciprofloxacin/nalidixic acid-resistant Escherichia coli 132 assessed as growth inhibition after 18 to 24 hrs by broth microdilution method; assay type: functional
Escherichia coli [18] = assay: Antibacterial activity against tetracycline/trimethoprim-resistant Escherichia coli IST isolated from water source assessed as growth inhibition after 18 to 24 hrs by broth microdilution method
Escherichia coli [19] = assay: Antibacterial activity against Escherichia coli DH5[alpha] assessed as growth inhibition after 18 to 24 hrs by broth microdilution method; assay type: functional
Escherichia coli [20] = assay: Bactericidal activity against ciprofloxacin-resistant Escherichia coli 72 by agar plating method; assay type: functional
Escherichia coli [21] = assay: Antibacterial activity against ampicillin/kanamycin/trimethoprim/tetracyclin/ciprofloxacin/nalidixic acid-resistant Escherichia coli 81 assessed as growth inhibition after 18 to 24 hrs by broth microdilution method; assay type: functional
Escherichia coli [22] = assay: Antibacterial activity against ampicillin/trimethoprim/nalidixic acid-resistant Escherichia coli 118 assessed as growth inhibition after 18 to 24 hrs by broth microdilution method; assay type: functional
Escherichia coli [23] = assay: Antibacterial activity against chloramphenicol/ampicillin/kanamycin/trimethoprim/ciprofloxacin/nalidixic acid-resistant Escherichia coli 151 assessed as growth inhibition after 18 to 24 hrs by broth microdilution method; assay type: functional
Escherichia coli [24] = assay: Bactericidal activity against multidrug-resistant Escherichia coli IS 54 isolated from water source by agar plating method; conditions: IS 54, Water
Escherichia coli [25] = assay: Bactericidal activity against ampicillin/trimethoprim/cefazolinl/piperacillin/cefuroxime/cefoxitine/cefepime/cefotaxime-resistant Escherichia coli KP21 isolated from water source by agar plating method
Escherichia coli [26] = assay: Bactericidal activity against cefazolinl/ampicillin/piperacillin/cefuroxime/cefepime/cefotaxime/tetracycline/trimethoprim-resistant Escherichia coli KK16 isolated from water source by agar plating method
Escherichia coli [27] = assay: Bactericidal activity against cefazolinl/ampicillin/piperacillin/cefuroxime/cefepime/cefotaxime/tetracycline/ciprofloxacin-resistant Escherichia coli NG3 isolated from water source by agar plating method
Escherichia coli [28] = assay: Antibacterial activity against ampicillin/trimethoprim/cefazolinl/piperacillin/cefuroxime/cefoxitine/cefepime/cefotaxime-resistant Escherichia coli KP21 isolated from water source assessed as growth inhibition after 18 to 24 hrs by broth microdilution method
Escherichia coli [29] = assay: Antibacterial activity against ciprofloxacin-resistant Escherichia coli 72 assessed as growth inhibition after 18 to 24 hrs by broth microdilution method; assay type: functional
Escherichia coli [30] = assay: Bactericidal activity against Escherichia coli DH5[alpha] by agar plating method; assay type: functional
Escherichia coli [31] = assay: Antibacterial activity against ampicillin/chloramphenicol/ciprofloxacin/gentamicin/tetracycline-resistant Escherichia coli 401 assessed as growth inhibition after 18 to 24 hrs by broth microdilution method; assay type: functional
Escherichia coli [32] = assay: Bactericidal activity against Escherichia coli ATCC 25922 by agar plating method; assay type: functional

CCCN1CCN(c2ccc3nc(-c4ccc5nc(-c6ccc(OC)c(OC)c6)[nH]c5c4)[nH]c3c2)CC1
MBC (Escherichia coli [1]): 8 µg/mL (≈ 16.1 µM)
MIC50 (Escherichia coli [2]): 4 µg/mL (≈ 8.05 µM)
MIC90 (Escherichia coli [2]): 7.6 µg/mL (≈ 15.3 µM)
MIC50 (Escherichia coli [3]): 4 µg/mL (≈ 8.05 µM)
MIC90 (Escherichia coli [3]): 7.6 µg/mL (≈ 15.3 µM)
MBC (Escherichia coli [4]): 8 µg/mL (≈ 16.1 µM)
MIC50 (Escherichia coli [5]): 4 µg/mL (≈ 8.05 µM)
MIC90 (Escherichia coli [5]): 7.6 µg/mL (≈ 15.3 µM)
IC50 [6]: 3 µM
MIC50 (Escherichia coli [7]): 8 µg/mL (≈ 16.1 µM)
MIC90 (Escherichia coli [7]): 15.2 µg/mL (≈ 30.6 µM)
MBC (Escherichia coli [8]): 128 µg/mL (≈ 258 µM)
MBC (Escherichia coli [9]): 16 µg/mL (≈ 32.2 µM)
inhibition (Homo sapiens): Active
MBC (Escherichia coli [10]): 16 µg/mL (≈ 32.2 µM)
MIC50 (Escherichia coli [11]): 16 µg/mL (≈ 32.2 µM)
MIC90 (Escherichia coli [11]): 29.8 µg/mL (≈ 60 µM)
MBC (Escherichia coli [12]): 8 µg/mL (≈ 16.1 µM)
MIC50 (Escherichia coli [13]): 8 µg/mL (≈ 16.1 µM)
MIC90 (Escherichia coli [13]): 12.5 µg/mL (≈ 25.2 µM)
inhibition (Escherichia coli [14]): inactive
MIC50 (Escherichia coli [15]): 4 µg/mL (≈ 8.05 µM)
MIC90 (Escherichia coli [15]): 7.7 µg/mL (≈ 15.5 µM)
MIC50 (Escherichia coli [16]): 2 µg/mL (≈ 4.03 µM)
MIC90 (Escherichia coli [16]): 3.7 µg/mL (≈ 7.45 µM)
MIC50 (Escherichia coli [17]): 64 µg/mL (≈ 129 µM)
MIC90 (Escherichia coli [17]): 118 µg/mL (≈ 238 µM)
MIC50 (Escherichia coli [18]): 8 µg/mL (≈ 16.1 µM)
MIC90 (Escherichia coli [18]): 14.9 µg/mL (≈ 30 µM)
MIC50 (Escherichia coli [19]): 2 µg/mL (≈ 4.03 µM)
MIC90 (Escherichia coli [19]): 3.2 µg/mL (≈ 6.44 µM)
MBC (Escherichia coli [20]): 4 µg/mL (≈ 8.05 µM)
MIC50 (Escherichia coli [21]): 8 µg/mL (≈ 16.1 µM)
MIC90 (Escherichia coli [21]): 14.5 µg/mL (≈ 29.2 µM)
MIC50 (Escherichia coli [22]): 2 µg/mL (≈ 4.03 µM)
MIC90 (Escherichia coli [22]): 3.2 µg/mL (≈ 6.44 µM)
MIC50 (Escherichia coli [23]): 8 µg/mL (≈ 16.1 µM)
MIC90 (Escherichia coli [23]): 15.1 µg/mL (≈ 30.4 µM)
MBC (Escherichia coli [24]): 16 µg/mL (≈ 32.2 µM)
MBC (Escherichia coli [25]): 16 µg/mL (≈ 32.2 µM)
MBC (Escherichia coli [26]): 4 µg/mL (≈ 8.05 µM)
MBC (Escherichia coli [27]): 8 µg/mL (≈ 16.1 µM)
MIC50 (Escherichia coli [28]): 8 µg/mL (≈ 16.1 µM)
MIC90 (Escherichia coli [28]): 14.8 µg/mL (≈ 29.8 µM)
MIC50 (Escherichia coli [29]): 2 µg/mL (≈ 4.03 µM)
MIC90 (Escherichia coli [29]): 3.4 µg/mL (≈ 6.85 µM)
MBC (Escherichia coli [30]): 4 µg/mL (≈ 8.05 µM)
MIC50 (Escherichia coli [31]): 4 µg/mL (≈ 8.05 µM)
MIC90 (Escherichia coli [31]): 7.2 µg/mL (≈ 14.5 µM)
MBC (Escherichia coli [32]): 16 µg/mL (≈ 32.2 µM)

COc1ccc(-c2nc3ccc(-c4nc5ccc(N6CCN(c7ncccn7)CC6)cc5[nH]4)cc3[nH]2)cc1OC
MBC (Escherichia coli [1]): 32 µg/mL (≈ 60.1 µM)
MIC50 (Escherichia coli [2]): 32 µg/mL (≈ 60.1 µM)
MIC90 (Escherichia coli [2]): 61.4 µg/mL (≈ 115 µM)
MIC50 (Escherichia coli [3]): 16 µg/mL (≈ 30 µM)
MIC90 (Escherichia coli [3]): 30.6 µg/mL (≈ 57.5 µM)
MBC (Escherichia coli [4]): 32 µg/mL (≈ 60.1 µM)
MIC50 (Escherichia coli [5]): 16 µg/mL (≈ 30 µM)
MIC90 (Escherichia coli [5]): 30.8 µg/mL (≈ 57.8 µM)
IC50 [6]: 6.2 µM
MIC50 (Escherichia coli [7]): 16 µg/mL (≈ 30 µM)
MIC90 (Escherichia coli [7]): 30.2 µg/mL (≈ 56.7 µM)
MBC (Escherichia coli [8]): 128 µg/mL (≈ 240 µM)
MBC (Escherichia coli [9]): 32 µg/mL (≈ 60.1 µM)
inhibition (Homo sapiens): Active
MBC (Escherichia coli [10]): 64 µg/mL (≈ 120 µM)
MIC50 (Escherichia coli [11]): 32 µg/mL (≈ 60.1 µM)
MIC90 (Escherichia coli [11]): 59.4 µg/mL (≈ 112 µM)
MBC (Escherichia coli [12]): 32 µg/mL (≈ 60.1 µM)
MIC50 (Escherichia coli [13]): 32 µg/mL (≈ 60.1 µM)
MIC90 (Escherichia coli [13]): 49 µg/mL (≈ 92 µM)
inhibition (Escherichia coli [14]): inactive
MIC50 (Escherichia coli [15]): 16 µg/mL (≈ 30 µM)
MIC90 (Escherichia coli [15]): 30.2 µg/mL (≈ 56.7 µM)
MIC50 (Escherichia coli [16]): 16 µg/mL (≈ 30 µM)
MIC90 (Escherichia coli [16]): 30.4 µg/mL (≈ 57.1 µM)
MIC50 (Escherichia coli [17]): 64 µg/mL (≈ 120 µM)
MIC90 (Escherichia coli [17]): 122 µg/mL (≈ 229 µM)
MIC50 (Escherichia coli [18]): 16 µg/mL (≈ 30 µM)
MIC90 (Escherichia coli [18]): 30.8 µg/mL (≈ 57.8 µM)
MIC50 (Escherichia coli [19]): 2 µg/mL (≈ 3.76 µM)
MIC90 (Escherichia coli [19]): 3.6 µg/mL (≈ 6.76 µM)
MBC (Escherichia coli [20]): 32 µg/mL (≈ 60.1 µM)
MIC50 (Escherichia coli [21]): 16 µg/mL (≈ 30 µM)
MIC90 (Escherichia coli [21]): 29.7 µg/mL (≈ 55.8 µM)
MIC50 (Escherichia coli [22]): 4 µg/mL (≈ 7.51 µM)
MIC90 (Escherichia coli [22]): 7.4 µg/mL (≈ 13.9 µM)
MIC50 (Escherichia coli [23]): 16 µg/mL (≈ 30 µM)
MIC90 (Escherichia coli [23]): 30.4 µg/mL (≈ 57.1 µM)
MBC (Escherichia coli [24]): 64 µg/mL (≈ 120 µM)
MBC (Escherichia coli [25]): 64 µg/mL (≈ 120 µM)
MBC (Escherichia coli [26]): 32 µg/mL (≈ 60.1 µM)
MBC (Escherichia coli [27]): 32 µg/mL (≈ 60.1 µM)
MIC50 (Escherichia coli [28]): 32 µg/mL (≈ 60.1 µM)
MIC90 (Escherichia coli [28]): 60.5 µg/mL (≈ 114 µM)
MIC50 (Escherichia coli [29]): 16 µg/mL (≈ 30 µM)
MIC90 (Escherichia coli [29]): 30.1 µg/mL (≈ 56.5 µM)
MBC (Escherichia coli [30]): 4 µg/mL (≈ 7.51 µM)
MIC50 (Escherichia coli [31]): 16 µg/mL (≈ 30 µM)
MIC90 (Escherichia coli [31]): 29 µg/mL (≈ 54.4 µM)
MBC (Escherichia coli [32]): 64 µg/mL (≈ 120 µM)
